According to ChEMBL document CHEMBL4680130, “Substituted 4-phenylthiazoles: Development of potent and selective A, A and dual A/A adenosine receptor antagonists” (Eur J Med Chem, 2020):

What was measured:
[1] = biological target: T1, Adenosine receptor A2b (Homo sapiens, UniProt P29275); assay: Displacement of [3H]PSB-603 from human adenosine receptor A2B expressed in CHO cell membranes incubated for 75 mins by radioligand competition assay; design: species or system Cell membrane
T1 sequence (P29275 whole entry): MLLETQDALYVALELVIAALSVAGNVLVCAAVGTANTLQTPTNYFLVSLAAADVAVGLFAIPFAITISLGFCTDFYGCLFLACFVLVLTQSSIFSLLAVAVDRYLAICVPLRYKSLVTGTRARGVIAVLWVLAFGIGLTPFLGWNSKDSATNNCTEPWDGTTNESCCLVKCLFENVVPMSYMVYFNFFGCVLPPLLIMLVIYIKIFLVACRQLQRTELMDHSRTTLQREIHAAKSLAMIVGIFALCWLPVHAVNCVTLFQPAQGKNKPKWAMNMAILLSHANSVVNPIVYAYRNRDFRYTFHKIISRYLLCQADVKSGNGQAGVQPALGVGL

[2] = biological target: T2, Adenosine receptor A1 (Rattus norvegicus, UniProt P25099); assay: Displacement of [3H]CCPA from adenosine receptor A1 in rat brain cortex membranes incubated for 90 mins by radioligand competition assay; type: cell membranes, Cell membrane
T2 sequence (P25099 whole entry): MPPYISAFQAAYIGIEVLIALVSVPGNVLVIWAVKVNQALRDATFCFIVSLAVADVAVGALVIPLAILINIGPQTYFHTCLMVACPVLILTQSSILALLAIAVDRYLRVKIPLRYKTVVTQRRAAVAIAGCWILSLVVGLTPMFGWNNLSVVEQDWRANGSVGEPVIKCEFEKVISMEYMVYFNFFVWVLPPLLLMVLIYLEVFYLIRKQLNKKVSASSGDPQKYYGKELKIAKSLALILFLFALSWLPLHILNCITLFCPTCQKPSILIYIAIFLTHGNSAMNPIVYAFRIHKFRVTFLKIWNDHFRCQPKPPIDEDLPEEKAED

[3] = biological target: Adenosine receptor A2a (Rattus norvegicus, UniProt P30543); assay: Displacement of [3H]MSX2 from adenosine receptor A2A in rat brain striatum membranes incubated for 30 mins by radioligand competition assay; type: cell membranes, Cell membrane
[4] = biological target: T3, Adenosine receptor A3 (Homo sapiens, UniProt P0DMS8); assay: Displacement of [3H]PSB-11 from human adenosine receptor A3 expressed in CHO cell membranes incubated for 60 mins by radioligand competition assay; design: species or system Cell membrane
T3 sequence (P0DMS8 whole entry): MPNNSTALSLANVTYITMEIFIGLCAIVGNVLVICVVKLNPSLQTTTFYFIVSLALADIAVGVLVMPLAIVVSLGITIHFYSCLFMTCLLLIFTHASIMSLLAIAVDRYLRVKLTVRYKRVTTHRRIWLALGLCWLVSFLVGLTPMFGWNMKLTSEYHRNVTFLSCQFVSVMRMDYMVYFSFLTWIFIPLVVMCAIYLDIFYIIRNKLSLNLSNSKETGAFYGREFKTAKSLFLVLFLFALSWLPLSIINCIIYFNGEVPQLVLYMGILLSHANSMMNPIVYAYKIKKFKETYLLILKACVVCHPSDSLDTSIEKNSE

[5] = biological target: T4, Adenosine receptor A3 (Rattus norvegicus, UniProt P28647); assay: Displacement of [3H]NECA from rat adenosine receptor A3 expressed in CHO cell membranes incubated for 60 mins by radioligand competition assay; design: species or system Cell membrane
T4 sequence (P28647 whole entry): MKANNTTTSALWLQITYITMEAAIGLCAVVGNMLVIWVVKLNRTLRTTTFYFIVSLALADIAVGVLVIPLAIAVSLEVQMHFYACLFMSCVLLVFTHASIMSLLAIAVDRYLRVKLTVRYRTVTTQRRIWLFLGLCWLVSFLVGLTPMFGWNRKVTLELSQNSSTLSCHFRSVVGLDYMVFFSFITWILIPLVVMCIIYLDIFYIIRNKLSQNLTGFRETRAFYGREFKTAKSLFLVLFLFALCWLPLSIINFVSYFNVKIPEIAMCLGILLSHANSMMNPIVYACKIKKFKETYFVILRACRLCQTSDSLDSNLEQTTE

[6] = biological target: T5, Adenosine receptor A1 (Homo sapiens, UniProt P30542); assay: Displacement of [3H]CCPA from human adenosine receptor A1 expressed in CHO cell membranes incubated for 90 mins by radioligand competition assay; design: species or system Cell membrane
T5 sequence (P30542 whole entry): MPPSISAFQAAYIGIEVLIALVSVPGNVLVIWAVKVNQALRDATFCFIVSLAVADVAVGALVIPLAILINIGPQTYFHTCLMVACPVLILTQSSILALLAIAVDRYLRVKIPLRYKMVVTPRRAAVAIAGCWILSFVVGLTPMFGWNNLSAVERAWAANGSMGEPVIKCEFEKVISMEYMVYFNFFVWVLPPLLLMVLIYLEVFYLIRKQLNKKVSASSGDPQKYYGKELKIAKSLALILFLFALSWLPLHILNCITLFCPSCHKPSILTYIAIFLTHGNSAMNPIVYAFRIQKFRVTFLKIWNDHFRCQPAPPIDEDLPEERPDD

[7] = biological target: T6, Adenosine receptor A2a (Homo sapiens, UniProt P29274); assay: Displacement of [3H]MSX2 from human adenosine receptor A2A expressed in HEK293 cell membranes incubated for 30 mins by radioligand competition assay; design: species or system Cell membrane
[8] = biological target: T6, Adenosine receptor A2a; assay: Displacement of [3H]MSX2 from human adenosine receptor A2A expressed in HEK293 cell membranes at 0.1 uM incubated for 30 mins by radioligand competition assay relative to control; conditions: Cell membrane
Method in brief: (§1)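 A2A binding, [3H]MSX-2 1.0 nM. Membranes: rat brain striatum, or HEK293 cells expressing human A2A. Adenosine deaminase preincubation 20 min, then 30 min at rt in 50 mM Tris-HCl pH 7.4 with 2.5% DMSO. Nonspecific binding defined by 50 µM NECA. GF/B filtration, scintillation counting. Single-concentration percent inhibition, ≥3 experiments in duplicate or triplicate.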

[9] = biological target: T7, Adenosine receptor A2b (Homo sapiens) (UniProt P29275); assay: Displacement of [3H]PSB-603 from human adenosine receptor A2B expressed in CHO cell membranes at 0.1 uM incubated for 75 mins by radioligand competition assay relative to control; conditions: Cell membrane
T7 sequence (whole entry): T1 sequence (P29275 whole entry)
Method in brief: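 CHO membranes expressing human or rat A2B, [3H]PSB-603 0.3 nM. Nonspecific binding defined by 10 µM DPCPX. Preincubated 20 min with adenosine deaminase, then 75 min at rt in Tris-HCl pH 7.4 with 2.5% DMSO. Filters washed with ice-cold 50 mM Tris-HCl containing 0.1% BSA; scintillation counting.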

[10] = biological target: Adenosine receptor A2a (Rattus norvegicus) (UniProt P30543); assay: Displacement of [3H]MSX2 from adenosine receptor A2A in rat brain striatum membranes at 0.1 uM incubated for 30 mins by radioligand competition assay relative to control; conditions: Cell membrane; method in brief: as §1
[11] = biological target: T8, Adenosine receptor A1 (Rattus norvegicus) (UniProt P25099); assay: Displacement of [3H]CCPA from adenosine receptor A1 in rat brain cortex membranes at 0.1 uM incubated for 90 mins by radioligand competition assay; conditions: Cell membrane
T8 sequence (whole entry): T2 sequence (P25099 whole entry)
Method in brief: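 A1 competition binding with [3H]CCPA, 0.5 nM. Membranes: CHO cells expressing human A1, or rat brain cortex. Membranes preincubated 20 min with adenosine deaminase (2 U/mL per mg protein). Incubation 90 min at rt in 50 mM Tris-HCl pH 7.4 with 2.5% final DMSO. Nonspecific binding defined by 10 µM 2-chloroadenosine. GF/B filtration, scintillation counting.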

[12] = in the assay text read “at 1 uM” for “at 0.1 uM”

Adenosine receptor A2a (Rattus norvegicus), sequence (P30543 whole entry): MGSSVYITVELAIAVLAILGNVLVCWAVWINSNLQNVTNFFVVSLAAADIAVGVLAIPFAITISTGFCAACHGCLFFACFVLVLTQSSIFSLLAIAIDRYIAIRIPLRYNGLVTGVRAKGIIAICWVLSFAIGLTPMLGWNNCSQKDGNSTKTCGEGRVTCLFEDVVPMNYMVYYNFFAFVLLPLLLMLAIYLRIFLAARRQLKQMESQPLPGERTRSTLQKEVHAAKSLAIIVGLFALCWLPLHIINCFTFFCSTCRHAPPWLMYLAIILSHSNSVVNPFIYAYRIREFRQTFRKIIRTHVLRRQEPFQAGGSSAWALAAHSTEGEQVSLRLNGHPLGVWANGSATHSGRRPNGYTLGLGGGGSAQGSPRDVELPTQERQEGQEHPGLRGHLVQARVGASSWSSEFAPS
Adenosine receptor A2a (Rattus norvegicus, UniProt P30543), sequence (P30543 whole entry): as above
T6 sequence (P29274 whole entry): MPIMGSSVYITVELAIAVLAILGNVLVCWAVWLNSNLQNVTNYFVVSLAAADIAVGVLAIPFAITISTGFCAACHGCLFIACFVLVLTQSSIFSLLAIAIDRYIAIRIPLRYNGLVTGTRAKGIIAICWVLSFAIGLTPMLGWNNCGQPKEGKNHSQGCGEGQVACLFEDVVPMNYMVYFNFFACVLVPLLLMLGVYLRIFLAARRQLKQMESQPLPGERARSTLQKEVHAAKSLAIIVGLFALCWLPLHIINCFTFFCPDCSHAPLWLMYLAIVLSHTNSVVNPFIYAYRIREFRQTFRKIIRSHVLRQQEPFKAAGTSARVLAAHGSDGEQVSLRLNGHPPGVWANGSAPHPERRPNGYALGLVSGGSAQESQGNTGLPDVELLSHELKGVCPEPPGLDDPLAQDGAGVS

SMILES | Ki [1] [µM] | Ki [2] [µM] | Ki [3] [µM] | Ki [4] [µM] | Ki [5] [µM] | Ki [6] [µM] | Ki [7] [µM] | inhibition ([8]; filed as antagonist, in the assay text read “1 uM” for “0.1 uM”) [%] | inhibition [9] [%] | inhibition [10] [%] | inhibition ([11]; filed as antagonist) [%] | inhibition [8, 12] [%] | inhibition [11] [%]
COc1cc(-c2nc(NC(C)=O)sc2-c2ccncc2)cc(OC)c1OC | 3.2 | – | – | – | – | – | – | – | – | – | – | – | –
CCCCn1c(=O)c2[nH]c(C34CC5CC(CC3C5)C4)nc2n(CCCO)c1=O | 0.187 | 0.000124 | 0.552 | 2.3 | 6.5 | – | – | – | – | – | – | – | –
COc1ccc(C(=O)Nc2nc(-c3ccccc3)c(C(=O)c3ccccc3)s2)cc1 | > 0.1 | 0.00147 | > 1 | 0.0254 | > 1 | 0.0367 | > 1 | 41 | 2 | 32 | – | – | –
O=C(Nc1nc(-c2ccccc2)c(-c2nc3ccccc3c(=O)n2-c2ccccc2)s1)c1ccccc1 | > 0.1 | > 1 | > 1 | 0.111 | – | > 1 | > 1 | – | – | 3 | 1 | – | –
CC[C@@H]1CN2C(=O)N(C)c3nc(-c4cc(Cl)cc(Cl)c4Cl)[nH]c3C2=N1 | 30 | 0.805 | 6.04 | – | – | 1.7 | 2.7 | – | – | – | – | – | –
CC[C@@H]1CN2C(=O)N(C)c3nc(-c4ccccc4)[nH]c3C2=N1 | 3.7 | – | – | – | > 10 | – | 0.108 | – | – | – | – | – | –
COc1ccc(-n2c(-c3sc(NC(=O)c4ccccc4)nc3-c3ccccc3)nc3ccccc3c2=O)cc1 | > 0.1 | > 1 | > 1 | 0.00823 | 1.32 | > 1 | > 1 | – | – | 17 | 10 | 3 | –
Cn1c(=O)c2[nH]cnc2n(C)c1=O [THEOPHYLLINE] | – | – | – | – | > 100 | – | – | – | – | – | – | – | –
COc1ccc(C(=O)Nc2nc(-c3ccccc3)c(-c3nc4ccccc4c(=O)n3-c3ccccc3)s2)cc1 | > 0.1 | > 1 | > 1 | 0.174 | – | > 1 | > 1 | – | – | 1 | 11 | 20 | –
O=C(Nc1nc(-c2ccccc2)c(-c2ccccn2)s1)c1ccccc1 | > 0.1 | 0.00347 | 0.391 | > 1 | – | 0.0908 | 0.0836 | – | – | – | – | – | –
Cc1ccc(-n2c(-c3sc(NC(=O)c4ccco4)nc3-c3ccccc3)nc3ccccc3c2=O)cc1 | > 0.1 | > 1 | > 1 | 0.0254 | 1.84 | > 1 | > 1 | – | – | 6 | – | 1 | 25
Cc1ccc(-n2c(-c3sc(NC(=O)c4ccccc4)nc3-c3ccccc3)nc3ccccc3c2=O)cc1 | > 0.1 | > 1 | > 1 | 0.00905 | 0.806 | > 1 | > 1 | – | – | 17 | 23 | – | –
COc1ccc(-n2c(-c3sc(NC(=O)c4ccco4)nc3-c3ccccc3)nc3ccccc3c2=O)cc1 | > 0.1 | > 1 | > 1 | 0.00645 | 0.973 | > 1 | > 1 | – | 30 | – | – | 11 | 25
O=C(Nc1nc(-c2ccccc2)c(-c2nc3ccccc3c(=O)n2-c2ccccc2)s1)c1ccco1 | > 0.1 | > 1 | > 1 | 0.129 | – | > 1 | > 1 | – | 1 | 33 | – | 5 | 26
CCCOC(=O)c1c(-c2ccccc2)nc(CC)c(C(=O)SCC)c1CCC | > 10 | – | – | – | – | > 10 | 3.66 | – | – | – | – | – | –
COc1ccc(C(=O)Nc2nc(-c3ccccc3)c(-c3nc4ccccc4c(=O)n3-c3ccc(OC)cc3)s2)cc1 | > 0.1 | > 1 | > 1 | 0.00463 | > 10 | > 1 | > 1 | – | – | 1 | – | 10 | 17
